Assay results published in ChEMBL document CHEMBL4602702, “Red-Emitting Dibenzodiazepinone Derivatives as Fluorescent Dualsteric Probes for the Muscarinic Acetylcholine M2 Receptor” (J Med Chem, 2020).
The source made the active and inactive calls. The calls are words filed in the database; no cut-off is given here.

Key:
[1] = biological target: T1, Muscarinic acetylcholine receptor M2 (Homo sapiens, UniProt P08172); assay: Displacement of 4-(2-((1E,3E)-5-((E)-1-(6-((3,5-Bis((2-(3-(1-(4-(1-(2-oxo-2-(11-oxo-10,11-dihydro-5H-dibenzo[b,e][1,4]diazepin-5-yl)ethyl)piperidin-4-yl)butyl)-1H-imidazol-4-yl)propanamido)ethyl)carbamoyl)benzyl)amino)-6-oxohexyl)-3,3-dimethyl-5-sulfoindolin-2-ylidene)penta-1,3-dien-1-yl)-3,3-dimethyl-3H-indol-1-ium-1-yl)butane-1-sulfonate Tris(hydrotrifluoroacetate) fluorescent tracer from human muscarinic M2 receptor expressed in […] cells measured after 60 mins by Hoechst H33342 dye based confocal plate reader assay; assay type: cell-based
T1 sequence (P08172 whole entry): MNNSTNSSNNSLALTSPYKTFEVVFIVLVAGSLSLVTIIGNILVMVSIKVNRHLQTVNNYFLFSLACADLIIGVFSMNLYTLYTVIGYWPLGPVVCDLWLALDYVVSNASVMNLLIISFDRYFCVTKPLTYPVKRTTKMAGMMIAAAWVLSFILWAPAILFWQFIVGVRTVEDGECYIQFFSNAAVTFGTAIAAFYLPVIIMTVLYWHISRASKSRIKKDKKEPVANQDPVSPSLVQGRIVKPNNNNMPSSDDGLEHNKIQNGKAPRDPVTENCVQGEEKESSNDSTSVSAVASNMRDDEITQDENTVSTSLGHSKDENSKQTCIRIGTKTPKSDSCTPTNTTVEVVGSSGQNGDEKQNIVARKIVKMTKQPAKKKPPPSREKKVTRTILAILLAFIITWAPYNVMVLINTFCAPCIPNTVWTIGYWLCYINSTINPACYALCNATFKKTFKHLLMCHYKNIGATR

[2] = biological target: T1, Muscarinic acetylcholine receptor M2; assay: Displacement of 4-(2-((1E,3E)-5-((E)-3,3-Dimethyl-1-(6-oxo-6-((2-(3-(1-(4-(1-(2-oxo-2-(11-oxo-10,11-dihydro-5H-dibenzo[b,e][1,4]diazepin-5-yl)ethyl)piperidin-4-yl)butyl)-1H-imidazol-4-yl)propanamido)ethyl)-amino)hexyl)-5-sulfoindolin-2-ylidene)penta-1,3-dien-1-yl)-3,3-dimethyl-3H-indol-1-ium-1-yl)butane-1-sulfonateHydrotrifluoroacetate fluorescent tracer from human muscarinic M2 receptor expressed in […] cells measured after 60 mins by Hoechst H33342 dye based confocal plate reader assay; assay type: cell-based
[3] = biological target: T2, Muscarinic acetylcholine receptor M4 (Homo sapiens, UniProt P08173); assay: Displacement of [3H]-NMS from human muscarinic M4 receptor stably expressed in CHO-K9 cells by radioligand competitive binding assay; assay type: cell-based
T2 sequence (P08173 whole entry): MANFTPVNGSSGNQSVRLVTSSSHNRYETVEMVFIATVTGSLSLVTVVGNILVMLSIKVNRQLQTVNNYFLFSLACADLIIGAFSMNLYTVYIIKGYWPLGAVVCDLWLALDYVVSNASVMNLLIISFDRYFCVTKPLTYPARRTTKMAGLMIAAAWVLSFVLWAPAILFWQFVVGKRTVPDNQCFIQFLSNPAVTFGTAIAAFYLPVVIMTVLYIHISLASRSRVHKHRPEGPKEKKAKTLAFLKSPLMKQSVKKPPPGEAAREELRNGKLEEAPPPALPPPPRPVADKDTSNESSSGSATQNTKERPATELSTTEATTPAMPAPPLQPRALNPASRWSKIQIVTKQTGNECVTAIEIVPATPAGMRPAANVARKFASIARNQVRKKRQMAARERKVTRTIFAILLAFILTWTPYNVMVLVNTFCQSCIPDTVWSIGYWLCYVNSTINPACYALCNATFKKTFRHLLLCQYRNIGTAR
In short: (§1)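 Equilibrium competition binding at live CHO-hMxR cells with [3H]NMS at M1 0.2, M2 0.2, M3 0.2, M4 0.1, M5 0.3 nM. […] Four-parameter logistic fit converted to pKi; at least three experiments in triplicate (some two).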

[4] = biological target: T1, Muscarinic acetylcholine receptor M2; assay: Displacement of [3H]-NMS from human muscarinic M2 receptor stably expressed in CHO-K9 cells by radioligand competitive binding assay; assay type: cell-based; in short: as §1
[5] = biological target: Muscarinic acetylcholine receptor M3 (Homo sapiens, UniProt P20309); assay: Displacement of [3H]-NMS from human muscarinic M3 receptor stably expressed in CHO-K9 cells by radioligand competitive binding assay; assay type: cell-based; in short: as §1
[6] = biological target: T3, Muscarinic acetylcholine receptor M5 (Homo sapiens, UniProt P08912); assay: Displacement of [3H]-NMS from human muscarinic M5 receptor stably expressed in CHO-K9 cells by radioligand competitive binding assay; assay type: cell-based; in short: as §1
T3 sequence (P08912 whole entry): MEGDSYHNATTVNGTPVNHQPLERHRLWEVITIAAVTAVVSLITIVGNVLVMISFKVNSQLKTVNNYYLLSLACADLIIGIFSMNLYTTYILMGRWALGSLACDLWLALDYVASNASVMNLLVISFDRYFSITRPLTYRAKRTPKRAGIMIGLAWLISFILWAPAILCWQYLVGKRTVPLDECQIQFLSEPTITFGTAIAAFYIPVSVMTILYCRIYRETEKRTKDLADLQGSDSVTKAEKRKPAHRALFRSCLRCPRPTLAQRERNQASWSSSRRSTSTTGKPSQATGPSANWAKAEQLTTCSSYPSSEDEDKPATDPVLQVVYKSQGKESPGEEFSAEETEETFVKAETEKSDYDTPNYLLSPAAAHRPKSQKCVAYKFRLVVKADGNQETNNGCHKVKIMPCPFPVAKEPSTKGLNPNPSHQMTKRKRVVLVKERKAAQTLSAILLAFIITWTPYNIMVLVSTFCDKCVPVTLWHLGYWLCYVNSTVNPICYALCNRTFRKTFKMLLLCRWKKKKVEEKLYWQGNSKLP

[7] = biological target: T4, Muscarinic acetylcholine receptor M1 (Homo sapiens, UniProt P11229); assay: Displacement of [3H]-NMS from human muscarinic M1 receptor stably expressed in CHO-K9 cells by radioligand competitive binding assay; assay type: cell-based; in short: as §1
T4 sequence (P11229 whole entry): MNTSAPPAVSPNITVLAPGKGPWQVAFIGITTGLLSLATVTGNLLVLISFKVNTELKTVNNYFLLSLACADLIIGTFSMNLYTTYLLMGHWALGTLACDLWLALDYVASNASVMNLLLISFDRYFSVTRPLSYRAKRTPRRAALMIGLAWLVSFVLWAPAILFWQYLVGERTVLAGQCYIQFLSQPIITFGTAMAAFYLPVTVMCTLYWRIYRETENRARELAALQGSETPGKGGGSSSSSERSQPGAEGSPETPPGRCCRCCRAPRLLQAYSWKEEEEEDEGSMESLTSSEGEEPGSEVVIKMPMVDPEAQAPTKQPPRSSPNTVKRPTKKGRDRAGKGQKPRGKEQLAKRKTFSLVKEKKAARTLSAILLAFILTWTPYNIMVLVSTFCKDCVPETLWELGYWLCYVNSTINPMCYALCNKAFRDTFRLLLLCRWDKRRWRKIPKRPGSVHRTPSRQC

[8] = biological target: T5, Muscarinic acetylcholine receptor M2 (Homo sapiens) (UniProt P08172); assay: Binding affinity to human muscarinic M2 receptor expressed in […] cells assessed as unspecific binding at Kd incubated in dark at 22 degree C for 2 hrs in presence of atropine by FACSCalibur flow cytometric saturation binding study relative to control; assay type: cell-based
T5 sequence (whole entry): T1 sequence (P08172 whole entry)

[9] = biological target: T1, Muscarinic acetylcholine receptor M2; assay: Binding affinity to human muscarinic M2 receptor expressed in CHO-K9 cells incubated in dark measured after 60 mins by Hoechst H33342 dye based confocal plate reader assay; assay type: cell-based
In short: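 Live CHO-hMxR cells (M1 or M2) incubated with fluorescent ligand at 22 °C in the dark for 1 h, washed, then imaged at once by high-content confocal plate reader.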

[10] = biological target: T5, Muscarinic acetylcholine receptor M2 (Homo sapiens); assay: Agonist activity at human muscarinic M2 receptor expressed in HEK293 cells co-expressing HA-Galphaq/i5 assessed as induction of Galphaq/i5-mediated IP1 accumulation by HTRF assay; assay type: functional, cell-based
In short: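 HEK-293 cells transiently co-transfected with hM2R and hybrid Gαqi5-HA, run in agonist mode at 37 °C; IP1 accumulation measured. Carbachol control from 14 independent experiments in duplicate; test ligands from three or four independent experiments in duplicate.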

[11] = biological target: T1, Muscarinic acetylcholine receptor M2; assay: (§2) Antagonist activity at human muscarinic M2 receptor expressed in HEK293 cells co-expressing HA-Galphaq/i5 assessed as inhibition of carbachol-induced IP1 accumulation at 22 degree C pre-incubated for 180 mins followed by carbachol addition and further incubated at 37 degree C for 90 mins by HTRF assay; assay type: functional, cell-based
In short: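 HEK-hM2-Gαqi5-HA cells (transient transfection) preincubated with antagonist at 22 °C for 180 min, then carbachol 0.3 μM (≈EC80) added and incubation continued at 37 °C for 90 min. Readout is inhibition of IP1 accumulation as pIC50, mean ± SEM of n independent experiments, each in duplicate.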

[12] = biological target: T1, Muscarinic acetylcholine receptor M2; assay: Antagonist activity at human muscarinic M2 receptor expressed in HEK293 cells co-expressing HA-Galphaq/i5 assessed as inhibition of carbachol-induced IP1 accumulation at 37 degree C pre-incubated for 30 mins followed by carbachol addition and measured after 60 mins by HTRF assay; assay type: functional, cell-based
[13] = biological target: T2, Muscarinic acetylcholine receptor M4; assay: as §2, with “M4” for “M2”; assay type: functional, cell-based
[14] = biological target: T1, Muscarinic acetylcholine receptor M2; assay: Binding affinity to human muscarinic M2 receptor expressed in […] cells incubated in dark at 22 degree C for 2 hrs by FACSCalibur flow cytometric saturation binding study; assay type: cell-based
[15] = Chemical stability of compound in PBS buffer assessed as retention time at pH 7.4 and 22 degree C measured up to 48 hrs by RP-HPLC analysis; assay type: physicochemical; conditions: pH 7.4, 48 h
In short: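 Fluorescent ligand stability checked in PBS pH 7.4 over 48 h by RP-HPLC on a C18 column with an aqueous TFA/acetonitrile gradient, oven at 25 °C, detection at 220 nm.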

Sequence of Muscarinic acetylcholine receptor M3 (P20309 whole entry): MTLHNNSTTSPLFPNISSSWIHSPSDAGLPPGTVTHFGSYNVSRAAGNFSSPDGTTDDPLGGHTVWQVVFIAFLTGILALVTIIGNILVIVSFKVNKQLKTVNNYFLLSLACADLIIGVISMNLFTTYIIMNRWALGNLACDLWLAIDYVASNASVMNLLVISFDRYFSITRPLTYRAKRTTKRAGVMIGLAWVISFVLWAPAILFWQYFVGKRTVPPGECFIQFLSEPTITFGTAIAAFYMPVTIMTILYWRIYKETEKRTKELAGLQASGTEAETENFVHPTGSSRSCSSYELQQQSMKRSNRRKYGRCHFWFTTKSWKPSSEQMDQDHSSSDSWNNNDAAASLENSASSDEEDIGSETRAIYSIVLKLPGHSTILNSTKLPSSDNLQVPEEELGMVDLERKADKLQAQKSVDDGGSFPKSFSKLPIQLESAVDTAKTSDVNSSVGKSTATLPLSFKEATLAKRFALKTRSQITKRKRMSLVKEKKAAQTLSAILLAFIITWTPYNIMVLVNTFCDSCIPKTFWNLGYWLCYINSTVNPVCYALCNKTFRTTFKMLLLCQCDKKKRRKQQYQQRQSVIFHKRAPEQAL

| SMILES | Ki [3] [nM] | Ki [4] [nM] | Ki [5] [nM] | Ki [6] [nM] | Ki [7] [nM] | also measured |
| --- | --- | --- | --- | --- | --- | --- |
| CCC(=O)NCc1cc(C(=O)NCCNC(=O)CCc2cn(CCCCC3CCN(CC(=O)N4c5ccccc5NC(=O)c5ccccc54)CC3)cn2)cc(C(=O)NCCNC(=O)CCc2cn(CCCCC3CCN(CC(=O)N4c5ccccc5NC(=O)c5ccccc54)CC3)cn2)c1 |  |  |  |  |  | Ki [1]: 0.525 nM; Ki [2]: 0.355 nM |
| Cc1cc(/C=C/C=C/c2ccc(N(C)C)cc2)cc(C)[n+]1CCN1CCN(CCCCC2CCN(CC(=O)N3c4ccccc4NC(=O)c4ccccc43)CC2)CC1 | 9.55 | 3.02 | 148 | 389 | 13.8 |  |
| CC1(C)C(/C=C/C=C/C=C2/N(CCCCCC(=O)NCCN3CCN(CCCCC4CCN(CC(=O)N5c6ccccc6NC(=O)c6ccccc65)CC4)CC3)c3ccccc3C2(C)C)=[N+](CCCCS(=O)(=O)[O-])c2ccccc21 | 3.98 | 1.35 | 67.6 | 141 | 10 | Activity [8]: 10%; Kd ([9]; read-out: Kd): 10.8 nM; Kd ([9]; read-out: pKd (converted)): 8.71 nM; Activity [10]: inactive; IC50 [11]: 60.3 nM; IC50 [12]: 49 nM; IC50 [13]: 91.2 nM; Kd ([14]; read-out: Kd): 2 nM; Kd ([14]; read-out: pKd (converted)): 2.57 nM |
| CC1(C)C(/C=C/C=C/C=C2/N(CCCCCC(=O)NCc3cc(C(=O)NCCN4CCC(N5CCC(n6c(=O)[nH]c7ccccc76)CC5)CC4)cc(C(=O)NCCN4CCN(CCCCC5CCN(CC(=O)N6c7ccccc7NC(=O)c7ccccc76)CC5)CC4)c3)c3ccc(S(=O)(=O)[O-])cc3C2(C)C)=[N+](CCCCS(=O)(=O)O)c2ccccc21.O=C(O)C(F)(F)F.O=C(O)C(F)(F)F.O=C(O)C(F)(F)F.O=C(O)C(F)(F)F | 2.57 | 0.257 | 21.9 | 30.9 | 2.29 | Activity [8]: 10%; Kd ([14]; read-out: Kd): 0.65 nM; Retention_time [15]: 18 min |
| CC1(C)C(/C=C/C=C/C=C2/N(CCCCCC(=O)NCCNC(=O)CCc3cn(CCCCC4CCN(CC(=O)N5c6ccccc6NC(=O)c6ccccc65)CC4)cn3)c3ccccc3C2(C)C)=[N+](CCCCS(=O)(=O)[O-])c2ccccc21 |  | 0.933 |  |  |  |  |
| NCc1cc(C(=O)NCCNC(=O)CCc2cn(CCCCC3CCN(CC(=O)N4c5ccccc5NC(=O)c5ccccc54)CC3)cn2)cc(C(=O)NCCNC(=O)CCc2cn(CCCCC3CCN(CC(=O)N4c5ccccc5NC(=O)c5ccccc54)CC3)cn2)c1 |  | 0.269 |  |  |  |  |
| NCCN1CCN(CCCCC2CCN(CC(=O)N3c4ccccc4NC(=O)c4ccccc43)CC2)CC1 | 0.447 | 0.182 | 145 | 234 | 5.89 |  |
